This note sets out measurements from ChEMBL document CHEMBL5653631, “A Potent and Selective ULK1 Inhibitor Suppresses Autophagy and Sensitizes Cancer Cells to Nutrient Stress” (iScience, 2018).

The target of assay [1] is T1, Serine/threonine-protein kinase A-Raf (Homo sapiens) (UniProt P10398).
T1 sequence (whole entry): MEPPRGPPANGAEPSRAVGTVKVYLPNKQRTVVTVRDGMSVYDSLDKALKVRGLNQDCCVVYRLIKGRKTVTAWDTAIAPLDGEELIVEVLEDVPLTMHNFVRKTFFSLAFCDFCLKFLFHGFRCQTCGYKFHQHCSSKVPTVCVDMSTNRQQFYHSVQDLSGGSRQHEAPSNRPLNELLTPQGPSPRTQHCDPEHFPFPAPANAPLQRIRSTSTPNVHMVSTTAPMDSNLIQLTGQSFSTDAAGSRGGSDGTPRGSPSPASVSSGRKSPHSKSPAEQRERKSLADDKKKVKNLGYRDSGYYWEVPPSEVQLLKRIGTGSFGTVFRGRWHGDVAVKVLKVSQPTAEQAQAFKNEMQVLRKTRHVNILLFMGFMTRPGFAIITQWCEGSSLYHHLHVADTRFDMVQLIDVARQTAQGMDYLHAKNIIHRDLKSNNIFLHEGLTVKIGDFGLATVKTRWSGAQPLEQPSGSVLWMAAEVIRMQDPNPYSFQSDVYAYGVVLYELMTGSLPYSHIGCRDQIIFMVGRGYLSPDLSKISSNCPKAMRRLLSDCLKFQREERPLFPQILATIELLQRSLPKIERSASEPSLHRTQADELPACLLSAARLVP
The experiment in a line: Inhibition of human recombinant ARAF at 40 nM related to control ULK1. The gist of the method: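 Radiometric activity assays in a panel of 327 human recombinant kinases, each run in duplicate at one inhibitor concentration. Activity remaining is expressed as percent of vehicle control, and percent inhibition is calculated as 100% minus percent activity remaining.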

The target in assay [2] is Wee1-like protein kinase (Homo sapiens) (UniProt P30291). The experiment in a line: Inhibition of human recombinant Wee1 at 40 nM related to control ULK1.
Assay [3] has as its target Transient receptor potential cation channel subfamily M member 7 (Homo sapiens) (UniProt Q96QT4). Kind of assay: Inhibition of human recombinant ChaK1 at 40 nM related to control ULK1.
Assay [4] concerns the target Serine/threonine-protein kinase Nek6 (Homo sapiens) (UniProt Q9HC98). Kind of assay: Inhibition of human recombinant NEK6 at 40 nM related to control ULK1.
Assay [5] addresses T2, TGF-beta receptor type-1 (Homo sapiens) (UniProt P36897).
T2 sequence (whole entry): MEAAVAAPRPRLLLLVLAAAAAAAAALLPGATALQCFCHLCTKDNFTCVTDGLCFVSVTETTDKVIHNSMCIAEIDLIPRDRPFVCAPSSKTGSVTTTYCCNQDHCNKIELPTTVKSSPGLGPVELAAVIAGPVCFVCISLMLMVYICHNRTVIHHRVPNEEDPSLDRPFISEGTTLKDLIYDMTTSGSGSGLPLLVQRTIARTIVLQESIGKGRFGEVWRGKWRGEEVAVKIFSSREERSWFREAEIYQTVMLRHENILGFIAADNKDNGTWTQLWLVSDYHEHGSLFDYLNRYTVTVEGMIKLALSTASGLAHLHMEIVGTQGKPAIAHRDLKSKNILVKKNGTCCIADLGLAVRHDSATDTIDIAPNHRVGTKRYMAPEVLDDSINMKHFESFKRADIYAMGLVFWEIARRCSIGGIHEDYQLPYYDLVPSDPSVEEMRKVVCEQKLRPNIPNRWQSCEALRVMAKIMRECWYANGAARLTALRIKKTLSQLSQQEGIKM
The experiment in a line: Inhibition of human recombinant TGFbR1 at 40 nM related to control ULK1.

In assay [6] the target is Hepatocyte growth factor receptor (Homo sapiens) (UniProt P08581). Kind of assay: Inhibition of human recombinant MET at 500 nM in presence of ATP by radiometric assay relative to control.
For assay [7], the target named is Serine/threonine-protein kinase MRCK beta (Homo sapiens) (UniProt Q9Y5S2). Kind of assay: Inhibition of human recombinant MRCKb at 500 nM in presence of ATP by radiometric assay relative to control.
The target in assay [8] is BDNF/NT-3 growth factors receptor (Homo sapiens) (UniProt Q16620). Kind of assay: Inhibition of human recombinant TRKB at 500 nM in presence of ATP by radiometric assay relative to control.
Assay [9] deals with Receptor tyrosine-protein kinase erbB-2 (Homo sapiens) (UniProt P04626). The experiment in a line: Inhibition of human recombinant ErbB2 at 500 nM related to control ULK1.
The target of assay [10] is T3, Myotonin-protein kinase (Homo sapiens) (UniProt Q09013).
T3 sequence (whole entry): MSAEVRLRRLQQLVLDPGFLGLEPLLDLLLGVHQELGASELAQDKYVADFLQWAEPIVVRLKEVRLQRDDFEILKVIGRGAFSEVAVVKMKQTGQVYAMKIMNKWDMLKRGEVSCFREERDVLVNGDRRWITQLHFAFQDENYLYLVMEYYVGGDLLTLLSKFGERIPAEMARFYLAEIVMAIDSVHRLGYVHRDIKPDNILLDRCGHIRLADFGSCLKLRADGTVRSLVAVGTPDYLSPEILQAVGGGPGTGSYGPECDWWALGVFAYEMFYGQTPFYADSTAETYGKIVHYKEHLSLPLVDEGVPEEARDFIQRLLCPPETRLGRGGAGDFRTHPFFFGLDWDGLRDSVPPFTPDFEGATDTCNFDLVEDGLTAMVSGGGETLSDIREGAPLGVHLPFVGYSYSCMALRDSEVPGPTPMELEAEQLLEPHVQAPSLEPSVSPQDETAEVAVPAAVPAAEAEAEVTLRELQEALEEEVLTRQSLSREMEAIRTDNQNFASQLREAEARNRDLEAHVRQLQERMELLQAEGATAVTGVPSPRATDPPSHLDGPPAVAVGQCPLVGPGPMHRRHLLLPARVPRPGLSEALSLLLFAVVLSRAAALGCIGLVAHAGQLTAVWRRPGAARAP
Kind of assay: Inhibition of human recombinant DMPK1 at 500 nM related to control ULK1.

Assay [11] deals with G protein-coupled receptor kinase 5 (Homo sapiens) (UniProt P34947). The experiment in a line: Inhibition of human recombinant GPRK5 at 15 nM in presence of ATP by radiometric assay relative to control.
The target of assay [12] is Serine/threonine-protein kinase Nek7 (Homo sapiens) (UniProt Q8TDX7). Kind of assay: Inhibition of human recombinant NEK7 at 15 nM in presence of ATP by radiometric assay relative to control.
The target in assay [13] is Cyclin-dependent kinase 7 (Homo sapiens) (UniProt P50613). The experiment in a line: Inhibition of human recombinant CDK7 at 15 nM in presence of ATP by radiometric assay relative to control.
Sequence of Cyclin-dependent kinase 7 (Homo sapiens) (P50613 whole entry): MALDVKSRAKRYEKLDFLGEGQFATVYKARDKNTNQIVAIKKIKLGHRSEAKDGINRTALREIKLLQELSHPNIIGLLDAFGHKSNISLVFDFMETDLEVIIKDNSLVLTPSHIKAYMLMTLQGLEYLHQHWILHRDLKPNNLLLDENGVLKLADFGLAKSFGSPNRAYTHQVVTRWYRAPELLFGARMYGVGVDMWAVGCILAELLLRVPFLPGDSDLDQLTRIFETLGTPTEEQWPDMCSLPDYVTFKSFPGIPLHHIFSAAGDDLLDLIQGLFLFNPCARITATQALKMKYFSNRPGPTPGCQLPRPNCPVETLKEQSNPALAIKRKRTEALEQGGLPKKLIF

Sequence of Serine/threonine-protein kinase Nek6 (Homo sapiens) (Q9HC98 whole entry): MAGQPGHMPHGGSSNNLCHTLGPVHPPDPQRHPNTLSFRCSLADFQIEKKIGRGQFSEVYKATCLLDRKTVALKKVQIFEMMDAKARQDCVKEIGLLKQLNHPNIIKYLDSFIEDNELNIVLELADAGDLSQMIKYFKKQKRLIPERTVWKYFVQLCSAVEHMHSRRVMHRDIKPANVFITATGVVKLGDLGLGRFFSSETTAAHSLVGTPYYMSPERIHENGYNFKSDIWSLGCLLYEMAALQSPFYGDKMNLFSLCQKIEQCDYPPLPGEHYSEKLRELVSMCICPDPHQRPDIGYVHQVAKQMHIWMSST
Sequence of Hepatocyte growth factor receptor (Homo sapiens) (P08581 whole entry, looked up): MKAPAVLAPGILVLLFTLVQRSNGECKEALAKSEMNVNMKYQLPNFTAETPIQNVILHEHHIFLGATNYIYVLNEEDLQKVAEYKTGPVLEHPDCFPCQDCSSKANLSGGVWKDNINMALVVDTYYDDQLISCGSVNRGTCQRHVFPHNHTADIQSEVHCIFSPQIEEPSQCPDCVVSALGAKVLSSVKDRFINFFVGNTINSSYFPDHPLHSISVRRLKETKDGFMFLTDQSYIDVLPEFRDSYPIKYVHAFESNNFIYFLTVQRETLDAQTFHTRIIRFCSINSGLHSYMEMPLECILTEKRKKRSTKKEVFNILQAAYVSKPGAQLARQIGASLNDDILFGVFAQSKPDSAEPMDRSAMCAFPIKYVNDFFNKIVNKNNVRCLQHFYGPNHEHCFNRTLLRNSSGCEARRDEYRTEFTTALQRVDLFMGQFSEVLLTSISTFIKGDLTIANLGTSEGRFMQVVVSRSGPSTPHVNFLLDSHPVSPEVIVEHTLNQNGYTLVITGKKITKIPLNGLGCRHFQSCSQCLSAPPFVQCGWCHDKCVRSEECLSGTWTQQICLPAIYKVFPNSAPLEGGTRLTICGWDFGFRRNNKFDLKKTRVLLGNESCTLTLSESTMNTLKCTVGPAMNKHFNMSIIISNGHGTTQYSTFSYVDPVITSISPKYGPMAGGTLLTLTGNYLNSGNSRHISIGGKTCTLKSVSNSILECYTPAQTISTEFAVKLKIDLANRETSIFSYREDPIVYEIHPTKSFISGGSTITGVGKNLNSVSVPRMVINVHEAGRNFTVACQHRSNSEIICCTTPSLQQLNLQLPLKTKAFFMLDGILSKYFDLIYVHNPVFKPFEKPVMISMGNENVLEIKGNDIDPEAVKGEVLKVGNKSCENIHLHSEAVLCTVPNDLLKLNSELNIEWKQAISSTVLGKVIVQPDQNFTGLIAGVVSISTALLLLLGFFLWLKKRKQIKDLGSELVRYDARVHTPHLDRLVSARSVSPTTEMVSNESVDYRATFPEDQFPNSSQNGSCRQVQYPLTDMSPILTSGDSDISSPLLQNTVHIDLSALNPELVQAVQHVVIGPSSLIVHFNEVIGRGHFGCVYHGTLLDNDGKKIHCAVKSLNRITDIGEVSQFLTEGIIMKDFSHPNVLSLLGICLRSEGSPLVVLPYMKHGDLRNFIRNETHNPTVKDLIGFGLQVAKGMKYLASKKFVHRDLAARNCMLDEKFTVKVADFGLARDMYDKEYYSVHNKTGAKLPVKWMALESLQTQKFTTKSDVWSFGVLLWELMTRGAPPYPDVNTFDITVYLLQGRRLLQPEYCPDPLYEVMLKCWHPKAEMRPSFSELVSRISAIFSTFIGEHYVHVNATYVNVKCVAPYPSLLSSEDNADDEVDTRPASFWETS
Sequence of Wee1-like protein kinase (Homo sapiens) (P30291 whole entry, looked up): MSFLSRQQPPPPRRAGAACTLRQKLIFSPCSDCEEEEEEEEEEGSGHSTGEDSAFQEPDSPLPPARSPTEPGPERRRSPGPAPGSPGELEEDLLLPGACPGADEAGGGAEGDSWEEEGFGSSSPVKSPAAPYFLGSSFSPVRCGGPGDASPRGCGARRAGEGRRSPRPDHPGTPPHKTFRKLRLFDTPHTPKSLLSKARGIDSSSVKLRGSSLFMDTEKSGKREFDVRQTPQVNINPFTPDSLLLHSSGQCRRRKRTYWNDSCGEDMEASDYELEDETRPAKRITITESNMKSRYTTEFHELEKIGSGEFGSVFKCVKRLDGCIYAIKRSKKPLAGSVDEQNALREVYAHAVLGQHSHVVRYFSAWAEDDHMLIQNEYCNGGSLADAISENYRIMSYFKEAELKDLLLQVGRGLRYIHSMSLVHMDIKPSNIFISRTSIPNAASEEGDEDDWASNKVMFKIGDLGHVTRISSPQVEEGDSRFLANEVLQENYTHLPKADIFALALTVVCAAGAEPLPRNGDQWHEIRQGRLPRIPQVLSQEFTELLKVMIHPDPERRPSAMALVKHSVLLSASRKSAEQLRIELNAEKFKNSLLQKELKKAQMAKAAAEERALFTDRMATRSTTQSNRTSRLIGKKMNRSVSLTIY
Sequence of BDNF/NT-3 growth factors receptor (Homo sapiens) (Q16620 32-822 limits assumed): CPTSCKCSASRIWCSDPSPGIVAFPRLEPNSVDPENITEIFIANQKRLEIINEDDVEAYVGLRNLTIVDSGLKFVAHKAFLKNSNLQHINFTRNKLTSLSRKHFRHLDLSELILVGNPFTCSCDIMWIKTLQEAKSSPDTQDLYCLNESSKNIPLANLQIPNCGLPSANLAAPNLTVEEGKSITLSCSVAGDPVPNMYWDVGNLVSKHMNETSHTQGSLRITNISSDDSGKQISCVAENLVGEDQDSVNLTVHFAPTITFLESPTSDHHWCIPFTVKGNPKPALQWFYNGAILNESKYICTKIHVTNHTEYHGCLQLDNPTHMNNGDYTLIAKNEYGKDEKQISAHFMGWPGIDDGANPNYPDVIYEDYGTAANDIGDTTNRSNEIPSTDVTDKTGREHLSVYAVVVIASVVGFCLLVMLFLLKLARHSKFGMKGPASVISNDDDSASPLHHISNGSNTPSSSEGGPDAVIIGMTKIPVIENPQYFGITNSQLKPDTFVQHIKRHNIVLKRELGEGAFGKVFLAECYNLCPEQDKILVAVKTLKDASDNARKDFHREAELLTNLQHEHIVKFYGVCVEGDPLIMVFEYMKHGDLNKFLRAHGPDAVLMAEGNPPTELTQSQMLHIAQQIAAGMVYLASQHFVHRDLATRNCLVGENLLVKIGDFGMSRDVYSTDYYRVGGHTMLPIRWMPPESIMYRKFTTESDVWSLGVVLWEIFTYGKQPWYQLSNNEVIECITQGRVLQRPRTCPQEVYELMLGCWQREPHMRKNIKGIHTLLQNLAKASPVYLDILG
Sequence of Receptor tyrosine-protein kinase erbB-2 (Homo sapiens) (P04626 whole entry): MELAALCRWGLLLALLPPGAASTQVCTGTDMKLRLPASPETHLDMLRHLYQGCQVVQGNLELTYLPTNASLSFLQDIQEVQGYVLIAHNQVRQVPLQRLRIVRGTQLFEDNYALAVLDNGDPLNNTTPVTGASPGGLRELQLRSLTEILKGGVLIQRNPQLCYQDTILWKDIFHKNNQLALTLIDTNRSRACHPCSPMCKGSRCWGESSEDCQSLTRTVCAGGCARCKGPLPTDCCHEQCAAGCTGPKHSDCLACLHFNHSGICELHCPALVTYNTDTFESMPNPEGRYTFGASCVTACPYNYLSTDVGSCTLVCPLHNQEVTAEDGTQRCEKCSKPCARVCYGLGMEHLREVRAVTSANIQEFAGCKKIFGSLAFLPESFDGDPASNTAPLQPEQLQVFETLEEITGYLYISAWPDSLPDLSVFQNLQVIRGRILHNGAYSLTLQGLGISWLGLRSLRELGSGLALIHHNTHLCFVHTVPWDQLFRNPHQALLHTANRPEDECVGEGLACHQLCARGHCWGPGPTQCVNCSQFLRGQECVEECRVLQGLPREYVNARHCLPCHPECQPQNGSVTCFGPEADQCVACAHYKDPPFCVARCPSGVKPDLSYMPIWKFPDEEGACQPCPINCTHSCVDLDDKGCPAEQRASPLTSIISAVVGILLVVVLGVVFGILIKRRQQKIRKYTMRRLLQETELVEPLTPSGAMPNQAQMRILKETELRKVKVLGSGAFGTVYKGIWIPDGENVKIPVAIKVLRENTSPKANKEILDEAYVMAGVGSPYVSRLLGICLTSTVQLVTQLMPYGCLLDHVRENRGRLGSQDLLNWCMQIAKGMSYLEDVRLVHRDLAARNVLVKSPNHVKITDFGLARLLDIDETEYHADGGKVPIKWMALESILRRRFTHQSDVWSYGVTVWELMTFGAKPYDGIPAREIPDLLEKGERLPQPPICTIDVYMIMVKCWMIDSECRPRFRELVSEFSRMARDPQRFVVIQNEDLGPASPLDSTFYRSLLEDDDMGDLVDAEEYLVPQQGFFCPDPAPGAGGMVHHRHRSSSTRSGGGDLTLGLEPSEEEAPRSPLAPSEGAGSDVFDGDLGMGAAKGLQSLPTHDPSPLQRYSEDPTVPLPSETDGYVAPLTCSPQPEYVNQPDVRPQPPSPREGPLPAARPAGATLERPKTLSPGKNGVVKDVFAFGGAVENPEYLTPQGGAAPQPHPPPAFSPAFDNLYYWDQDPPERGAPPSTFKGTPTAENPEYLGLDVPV
Sequence of Serine/threonine-protein kinase Nek7 (Homo sapiens) (Q8TDX7 whole entry, looked up): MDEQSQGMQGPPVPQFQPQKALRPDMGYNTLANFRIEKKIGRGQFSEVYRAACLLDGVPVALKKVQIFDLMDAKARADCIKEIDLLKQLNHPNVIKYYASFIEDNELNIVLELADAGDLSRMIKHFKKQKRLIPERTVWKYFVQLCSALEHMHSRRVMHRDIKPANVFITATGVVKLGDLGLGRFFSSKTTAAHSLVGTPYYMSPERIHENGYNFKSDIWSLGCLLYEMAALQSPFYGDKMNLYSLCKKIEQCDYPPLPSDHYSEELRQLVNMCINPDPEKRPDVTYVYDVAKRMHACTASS

`O=C(N[C@@H](C1CC1)C(F)(F)F)c1cc(-c2cnn3cc(-c4ccc(F)cc4)cnc23)cs1`: the fold change (FC) is 0 in assay [1]; 0.01 in assay [2]; 0.01 in assay [3]; 0 in assay [4]; 0 in assay [5].
Turning to `CNC(=O)c1ccccc1Oc1nc(Nc2cc(OC)c(OC)c(OC)c2)ncc1Br`, the inhibition in assay [6] came to 32%; in assay [7], 0%; in [8], 48%. The fold change (FC) in assay [9] and in assay [10] was 0 throughout.
`CC(C)[C@H](NC(=O)c1cc(-c2cnn3cc(-c4ccc(OCCN5CCCCC5)cc4)cnc23)cs1)C(F)(F)F`: the inhibition in [11] came out at 0%; in assay [12], 0%; in [13] it was 16%.

What is called inhibition is how much of the control response was suppressed.
